CHOP inhibitor: blocks CHOP induction under ER stress. inhibition, % at 10 µM. 220,000 compounds, 3.8% hits. CHO-K1 CHOP-promoter luciferase, tunicamycin-induced, 15-18 h;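 active means compounds that reduced the stress-induced luciferase reporter signal by more than about 70% of percent inhibition, limit read from the data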
PREPL inh: inhibitors of human prolyl oligopeptidase-like enzyme PREPL; Q4J6C6; recombinant PREPL, fluorescence polarization activity-based probe; inhibition, % at 5.96 µM; 320,000 compounds, 0.68% hits; AID 2751; in the data active means inhibition above about 43%
Target sequence (Q4J6C6 whole entry, looked up): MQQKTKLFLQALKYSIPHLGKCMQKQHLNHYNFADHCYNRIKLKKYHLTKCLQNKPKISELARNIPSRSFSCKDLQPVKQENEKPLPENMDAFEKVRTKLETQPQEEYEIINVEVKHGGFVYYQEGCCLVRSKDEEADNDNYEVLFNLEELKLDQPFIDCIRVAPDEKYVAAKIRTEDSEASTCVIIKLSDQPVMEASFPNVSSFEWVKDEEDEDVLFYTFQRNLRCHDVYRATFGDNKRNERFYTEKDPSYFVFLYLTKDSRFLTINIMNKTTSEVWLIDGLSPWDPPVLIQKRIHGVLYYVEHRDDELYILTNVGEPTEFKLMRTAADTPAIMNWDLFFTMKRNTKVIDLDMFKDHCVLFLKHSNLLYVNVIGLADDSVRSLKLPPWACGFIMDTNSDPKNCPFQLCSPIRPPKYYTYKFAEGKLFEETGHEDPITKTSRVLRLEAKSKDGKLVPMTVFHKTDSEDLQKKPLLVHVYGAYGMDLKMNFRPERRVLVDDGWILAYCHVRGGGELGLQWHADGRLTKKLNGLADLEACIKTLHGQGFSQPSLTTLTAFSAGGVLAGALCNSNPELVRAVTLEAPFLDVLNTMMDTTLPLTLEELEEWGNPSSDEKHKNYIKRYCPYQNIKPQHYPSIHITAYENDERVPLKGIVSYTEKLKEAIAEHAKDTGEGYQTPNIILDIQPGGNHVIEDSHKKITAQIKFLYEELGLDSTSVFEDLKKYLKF
Beta cell apopt: blocks beta cell apoptosis; INS-1E cytokine-induced death, ATP luminescence, 48 h; percent of positive-control rescue, neutral wells zero; protection from apoptosis, % (test concentration not listed); 300,000 compounds, 0.8% hits;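 active means Every replicate reaches about 75%, or at least half do and their mean reaches it too, limit read from the data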;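 further: higher means more ATP so stronger rescue from cytokine killing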
T cruzi inh: T. cruzi replication inhibition. T. cruzi beta-gal in NIH3T3, luminescence, 90 h. 300,000 compounds, 1.4% hits. inhibition, % (concentration not given with the values). AID 1885;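 active means mean inhibition across valid replicates above about 55%, limit read from the data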;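 further: signal also drops with host cell toxicity which is not excluded here; higher percent means less beta-gal luminescence so fewer parasites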
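Material: NIH/3T3 host cells with β-galactosidase reporter T. cruzi; Input: 5,000 host fibroblasts per well; Medium: DMEM, 2% fetal bovine serum; Compound: 50 nL DMSO compound solution per well; Schedule: 3 h host attachment, then at least 90 h co-culture; Detection: luminescent β-galactosidase signal after 60 min lysis.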
NR3A LBD binder: modulators (binders) of human NR3A ligand-binding domain; NR3A LBD differential scanning fluorimetry, Tm shift; 0% = protein alone, 100% = glycine-bound protein; Tm shift relative to glycine control, % at 25 µM; 340,000 compounds, 2.5% hits; AID 1259313;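 active means melting temperature shift of at least 10% of the positive control shift, at one fixed dose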
CSC inhib: cancer stem cell inhibition; AID 2717; 300,000 compounds, 1.1% hits; inhibition, % at 7.5 µM; cancer stem cell-like cells viability, luminescence; in the data active means inhibition above about 75%; tested in HMLE shEcad cells
A number is an active result; 0 = inactive; - = not tested or not shown. Hits are enriched below; roughly 6.7% of the tested compounds scored in any of these assays.

SMILES	CHOP inhibitor	PREPL inh	Beta cell apopt	T cruzi inh	NR3A LBD binder	CSC inhib
O=C(NCC1CCCN(Cc2cccc(F)c2)C1)c1cccc2ccccc12 (centres undefined)	-	0	0	0	0	0
Cc1ccc(S(=O)(=O)N2CCC(C(=O)Nc3ccc(S(=O)(=O)N4CCOCC4)cc3)CC2)cc1	-	-	-	-	0	-
COc1ccc(O)c(/C=N/NC(=O)c2cccc(N3CCCC3=O)c2)c1	-	0	94	0	0	-
O=C(COC(=O)c1cc(S(=O)(=O)N2CCCC2)ccc1O)Nc1ccc(SC(F)F)cc1	-	0	-	-	13	-
CCc1cccc(C)c1NC(=O)CN1CCN(S(=O)(=O)c2ccc(C(C)(C)C)cc2)CC1	-	0	0	0	-	0
COc1ccc(-n2nc([N+](=O)[O-])c(=NCCCN3CCCC3=O)n2O)cc1	0	0	0	0	0	0
Cc1[nH]c2ccc(-c3nnc(SCC(=O)c4ccc(F)cc4)o3)cc2c1C	0	0	-	0	29	-
Cc1ccc(NC(=O)c2cc(C(=O)c3cc(Cl)ccc3O)cn(-c3ccc(C)cc3)c2=O)cc1	0	0	0	0	12.0	0
Cc1cc(-c2ccccc2)nc(N/N=C/c2ccc(O)cc2O)n1	-	0	0	0	11	96
Cc1cc(Nc2cccc(Cl)c2)nc(NCc2ccccc2)n1	106	0	107	58	0	108
COc1cc(C2=NOC(C(=O)N3CCOCC3)C2)cc(OC)c1OC (centres undefined)	0	0	0	0	13	-
O=C(CN1CCCC1)Nc1ccccc1Sc1ccc(Cl)cc1	0	0	0	0	0	0
CCN(CCNCC(O)COCc1ccc(Cl)cc1)c1cccc(C)c1 (centres undefined)	83	0	0	0	0	0
CC1CCN(C(=O)C2CCN(C(=O)c3cc4sccc4n3Cc3ccc(F)cc3)CC2)CC1	71	0	0	0	0	0
CC(=O)n1cc(/C=N/NC(=O)c2ccc(Cl)cc2)c2ccccc21	-	0	0	0	15	0
CCN(CC)S(=O)(=O)c1ccc(N2CCN(C)CC2)c(NC(=O)COc2ccc(F)cc2Cl)c1	-	0	-	58.5	0	0
COc1ccc(OC)c([N+](=O)[O-])c1C(N)=O	0	0	0	0	0	-
COc1ccc(/C=N/NC(=S)Nc2ccccc2[N+](=O)[O-])cc1O	0	0	0	0	0	88.7
Cc1ccc(N2CC(=O)N(NC(=O)Nc3ccc(Cl)c(Cl)c3)CC2=O)cc1	0	0	0	0	13	0
OC(CNCCc1ccc(C(F)(F)F)cc1)COC(c1ccccc1)c1ccccc1 (centres undefined)	-	0	0	0	0	107
CC1CCC(NC(=O)CCN2C(=O)C3C4C=CC(C4)C3C2=O)CC1 (centres undefined)	-	0	0	0	0	0
Clc1ccccc1OCCN1CCCCC1	0	0	0	0	0	0
N#CC1=C(N)NC(SCC(=O)c2ccccc2)=C(C#N)C12CCCC2	0	0	0	0	0	0
N#C/C(=C(/O)C(Cl)(Cl)Cl)c1nc2ccccc2[nH]1	0	0	0	0	0	0
CC(=O)Nc1ccc(NC(=O)C(C)OC(=O)C2(c3ccccc3F)CCCC2)cc1 (centres undefined)	-	0	0	-	0	0
SMILES	CHOP inhibitor	PREPL inh	Beta cell apopt	T cruzi inh	NR3A LBD binder	CSC inhib
COc1ccc(N(CC(=O)NCCC2=CCCCC2)S(=O)(=O)c2ccccc2F)cc1	0	0	0	0	0	0
CCCCN(C)CCNC(=O)CN1C(=O)CSc2ccc(S(=O)(=O)N3CCCC3)cc21	-	0	0	0	0	0
Cc1ccc(N(C)C(=O)N2CCN(S(=O)(=O)c3ccc(C)c(C)c3)CC2)cc1	73	0	0	0	0	0
COC(=O)c1sc(NC(=O)C2c3ccccc3Oc3ccccc32)c(C(=O)OC)c1C	0	0	116	0	0	0
CCN(CC)S(=O)(=O)c1ccc(NC(=O)COC(=O)c2cc(S(=O)(=O)Nc3ccc(OC)cc3)ccc2O)cc1	0	0	0	0	21	0
O=C(Oc1ccc(/C=N/NC(=O)c2ccccc2F)cc1)c1ccccc1	-	0	0	0	0	0
Clc1ccc(NCc2ccsc2)cc1	-	0	-	0	-	0
Cc1cc(OCC(=O)C(C)(C)C)c2c(-c3ccccc3)cc(=O)oc2c1	-	0	0	0	0	0
Cc1ccccc1CN1CCN(c2ccc(S(=O)(=O)N3CCCC3)cn2)CC1	-	0	0	-	0	-
COc1ccc(CC(=O)Nc2cc(C)ccn2)cc1	0	0	0	0	0	0
O=C(COC(=O)c1cccc(Br)c1)NCC1CCCO1 (centres undefined)	-	0	0	-	0	0
CCN(CC)S(=O)(=O)c1ccc(N2CCOCC2)c(NC(=O)COc2ccc(Cl)cc2)c1	0	0	0	0	0	0
Cc1ccc2nc(-c3cccc(Br)c3)cc(C(=O)NC3CC3)c2c1	-	0	0	0	13	0
CN(C)c1ccc(/C=C(/NC(=O)c2ccccc2)C(=O)N2CCCC2)cc1	-	0	0	0	0	-
COc1cc([C@H]2c3c(cc(OC)c(O)c3OC)C[C@@H](CO)[C@@H]2CO[C@@H]2O[C@H](CO)[C@@H](O)[C@H](O)[C@H]2O)cc(OC)c1O	-	0	0	-	0	0
O=C(/C=C/c1ccc2c(c1)OCO2)Nc1nc2ccccc2s1	0	0	0	0	14	0
CCN1CCN(C(=O)C(Cc2ccccc2)NC(=O)c2ccc(Cl)c(S(=O)(=O)N(C)C)c2)CC1 (centres undefined)	-	0	0	-	0	0
CC(=O)NC(c1ccco1)c1cc(Cl)c2ccccc2c1O (centres undefined)	-	0	0	-	0	0
CCCOc1ccc(N)cc1N	0	0	99	0	0	0
O=C1NN(c2ccc(Br)cc2)C(=O)/C1=C\c1ccc(O)cc1O	-	0	0	0	28	0
O=C(Nc1cccc(S(=O)(=O)N2CCCCC2)c1)C1CCCC1	-	0	0	-	21.6	0
O=c1c2ccccc2oc2cc(-c3ccc4[nH]ccc4c3)ccc12	-	0	0	0	0	83
CC(C)c1c(C(=O)N/N=C/c2ccc(OCc3ccccc3)cc2)nnn1-c1nonc1N	-	0	0	0	32	0
Cc1nc2cc(NC(=O)c3ccco3)ccc2n1C	-	0	0	0	0	0
O=C1c2cccc3cccc(c23)C(=O)N1OS(=O)(=O)c1ccccc1	0	0	0	0	0	0
COc1ccccc1NC(=O)Cn1c2ccccc2c2nc3n(c(=O)c21)CCS3	0	0	0	0	0	0
O=C1c2cccc3c(N4CCCCC4)ccc(c23)C(=O)N1CCO	0	0	0	0	0	0
Cc1ccccc1NC(=S)Nc1cccc2cnccc12	0	0	129	0	0	0
COc1ccc(Br)cc1C(=O)Nc1ccccc1N1CCN(C(=O)c2ccccc2)CC1	0	0	0	59	0	0
Cc1ccc(CNC(=O)CNC(=O)c2ccc(Br)o2)cc1	-	0	-	0	0	-
